Test results: ChEMBL document CHEMBL2346664, “Synthesis, characterization and in vitro anticancer evaluation of novel 1,2,4-triazolin-3-one derivatives” (2013)

Assays:
Type in all cases: functional
[1] = tested on: RXF 393; assay: Growth inhibition of human RXF393 cells assessed as cell growth at 10 '-8 M after 48 hrs by sulforhodamine B assay; conditions: RXF 393, 48 h, read-out: Activity
[2] = tested on: LOX IMVI; assay: Growth inhibition of human LOXIMVI cells assessed as cell growth at 10 '-8 M after 48 hrs by sulforhodamine B assay; conditions: read-out: Activity
[3] = tested on: COLO 205; assay: Growth inhibition of human COLO205 cells assessed as cell growth at 10 '-6 M after 48 hrs by sulforhodamine B assay; conditions: COLO 205, 48 h, read-out: Activity
In short: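 In the same five-dose SRB screen (48 h, 37 °C, 5% CO2), percentage growth was computed at each concentration from time-zero (Tz), control (C) and treated (Ti) absorbances. The formula was [(Ti−Tz)/(C−Tz)]×100 when Ti ≥ Tz, or [(Ti−Tz)/Tz]×100 when Ti < Tz.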

[4] = tested on: SK-OV-3; assay: Growth inhibition of human SKOV3 cells assessed as cell growth at 10 '-8 M after 48 hrs by sulforhodamine B assay; conditions: SK-OV-3, 48 h, read-out: Activity
[5] = tested on: Malme-3M; assay: Growth inhibition of human MALME-3M cells assessed as cell growth at 10 '-4 M after 48 hrs by sulforhodamine B assay; conditions: read-out: Activity
[6] = Growth inhibition of human Hs 578T cells assessed as cell growth at 10 '-8 M after 48 hrs by sulforhodamine B assay; conditions: read-out: Activity
[7] = tested on: UACC-62; assay: Growth inhibition of human UACC62 cells after 48 hrs by sulforhodamine B assay; conditions: UACC-62, 48 h
[8] = tested on: OVCAR-3; assay: Growth inhibition of human OVCAR3 cells assessed as cell growth at 10 '-5 M after 48 hrs by sulforhodamine B assay; conditions: OVCAR-3, 48 h, read-out: Activity
[9] = tested on: TK-10; assay: Growth inhibition of human TK10 cells after 48 hrs by sulforhodamine B assay; conditions: TK-10, 48 h
[10] = tested on: OVCAR-8; assay: Growth inhibition of human OVCAR8 cells assessed as cell growth at 10 '-6 M after 48 hrs by sulforhodamine B assay; conditions: OVCAR-8, 48 h, read-out: Activity
[11] = tested on: UACC-62; assay: Growth inhibition of human UACC62 cells assessed as cell growth at 10 '-5 M after 48 hrs by sulforhodamine B assay; conditions: UACC-62, 48 h, read-out: Activity
[12] = tested on: HOP-62; assay: Growth inhibition of human HOP62 cells assessed as cell growth at 10 '-8 M after 48 hrs by sulforhodamine B assay; conditions: HOP-62, 48 h, read-out: Activity
[13] = tested on: KM12; assay: Growth inhibition of human KM12 cells assessed as cell growth at 10 '-6 M after 48 hrs by sulforhodamine B assay; conditions: KM12, 48 h, read-out: Activity
[14] = tested on: UACC-257; assay: Growth inhibition of human UACC257 cells assessed as cell growth at 10 '-5 M after 48 hrs by sulforhodamine B assay; conditions: UACC-257, 48 h, read-out: Activity
[15] = tested on: BT-549; assay: Growth inhibition of human BT549 cells assessed as cell growth at 10 '-6 M after 48 hrs by sulforhodamine B assay; conditions: BT-549, 48 h, read-out: Activity
In short: (§1)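 Percent growth at each of the five concentrations of the 48 h continuous-exposure NCI SRB screen. Drug stocks were in DMSO at 400× the top final concentration and diluted in medium with gentamicin. Growth was calculated as [(Ti-Tz)/(C-Tz)]×100 when Ti ≥ Tz, or [(Ti-Tz)/Tz]×100 when Ti < Tz. Tz plates were fixed at drug addition; untreated wells served as control. Absorbance was read at 515 nm.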

[16] = tested on: A498; assay: Growth inhibition of human A498 cells assessed as cell growth at 10 '-6 M after 48 hrs by sulforhodamine B assay; conditions: A498, 48 h, read-out: Activity; in short: as §1
[17] = tested on: SR; assay: Growth inhibition of human SR cells assessed as cell growth at 10 '-8 M after 48 hrs by sulforhodamine B assay; conditions: read-out: Activity
[18] = tested on: A498; assay: Growth inhibition of human A498 cells after 48 hrs by sulforhodamine B assay; conditions: A498, 48 h
In short: (§2)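 NCI 60-cell-line five-dose screen at 0.01, 0.1, 1, 10 and 100 µM final. Cells were plated at 5,000–40,000/well and grown 24 h at 37 °C, 5% CO2, then exposed to drug continuously for 48 h. Adherent cells were fixed with cold TCA (10% final) and stained with SRB; absorbance read at 515 nm. GI50 is the concentration where [(Ti-Tz)/(C-Tz)]×100 = 50, with Tz plates fixed at drug addition.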

[19] = tested on: U-251; assay: Growth inhibition of human U251 cells assessed as cell growth at 10 '-7 M after 48 hrs by sulforhodamine B assay; conditions: U-251, 48 h, read-out: Activity
[20] = tested on: HL-60(TB); assay: Growth inhibition of human HL-60(TB) cells assessed as cell growth at 10 '-4 M after 48 hrs by sulforhodamine B assay; conditions: HL-60, 48 h, read-out: Activity
In short: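 Five-dose NCI protocol with final concentrations of 0.01–100 µM and drug diluted from a DMSO stock (400× the top concentration) in medium with gentamicin. Cells were pre-incubated 24 h, then exposed 48 h at 37 °C. Suspension cells were fixed with 16% final TCA, SRB-stained and read at 515 nm. Percentage growth at each level was [(Ti−Tz)/(C−Tz)]×100, or [(Ti−Tz)/Tz]×100 when Ti < Tz.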

[21] = Growth inhibition of human […] cells after 48 hrs by sulforhodamine B assay; in short: as §2
[22] = tested on: SK-OV-3; assay: Growth inhibition of human SKOV3 cells assessed as cell growth at 10 '-4 M after 48 hrs by sulforhodamine B assay; conditions: SK-OV-3, 48 h, read-out: Activity
[23] = tested on: SN12C; assay: Growth inhibition of human SN12C cells assessed as cell growth at 10 '-5 M after 48 hrs by sulforhodamine B assay; conditions: read-out: Activity
[24] = tested on: MDA-MB-435; assay: Growth inhibition of human MDA-MB-435 cells assessed as cell growth at 10 '-6 M after 48 hrs by sulforhodamine B assay; conditions: MDA-MB-435, 48 h, read-out: Activity
[25] = tested on: K562; assay: Growth inhibition of human K562 cells assessed as growth inhibition at 10 uM after 48 hrs by sulforhodamine B assay; conditions: K562, 48 h, read-out: GI
[26] = Growth inhibition of human Hs 578T cells assessed as cell growth at 10 '-5 M after 48 hrs by sulforhodamine B assay; conditions: read-out: Activity
[27] = read-out: LD50 (the source's name)

Cc1cc(=O)oc2cc(OCCn3c(C)nn(-c4ccc(Cl)cc4)c3=O)ccc12
growth at 0.01 µM [1]: 95% | growth at 0.01 µM [2]: 96% | growth at 1 µM [3]: 89% | growth at 0.01 µM [4]: 111% | growth at 100 µM [5]: 41% | growth at 0.01 µM [6]: 88% | GI50 [7]: 1990 nM | TGI [7]: > 1000 nM | CC50 [7, 27]: > 1000 nM | growth at 10 µM [8]: 7% | GI50 [9]: 1340 nM | TGI [9]: 8840 nM | CC50 [9, 27]: > 1000 nM | growth at 1 µM [10]: 97% | growth at 10 µM [11]: 24% | growth at 0.01 µM [12]: 101% | growth at 1 µM [13]: 58% | growth at 10 µM [14]: 40% | growth at 1 µM [15]: 89% | growth at 1 µM [16]: 52% | growth at 0.01 µM [17]: 101% | GI50 [18]: 1130 nM | TGI [18]: 3190 nM | CC50 [18, 27]: > 1000 nM | growth at 0.1 µM [19]: 97% | growth at 100 µM [20]: 1% | GI50 [21]: 5700 nM | TGI [21]: > 1000 nM | CC50 [21, 27]: > 1000 nM | growth at 100 µM [22]: -7% | growth at 10 µM [23]: 39% | growth at 1 µM [24]: -8% | inhibition of growth at 10 µM [25]: 83.7% | growth at 10 µM [26]: 28%
